Results on five molecules are retold here after article PMC11962390 (Molecular Cancer Therapeutics, 2025).

One assay concerns OV231-CP30 spheres. The assay is described as follows: 3D CellTiter-Glo cell viability assay of spheres. The format is cell-based, human. The note with it: OV231-CP30 grown in 3D (spheroids), 48 hours. An outline of the steps:
(§1)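 Cells (500) were seeded in MammoCult with proliferation supplement in ultralow-attachment 96-well plates to form spheres. Seven days after plating, the spheres were treated with the test compound. CellTiter-Glo 3D luminescence was read 48 h later. Dose–response curves were fitted by sigmoidal variable-slope fit.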

The test system of assay [1] is OV81-CP40 cells. Briefly: MTT cell viability assay. The format is cell-based, human. A general note: Tetrazolium assays rely on reduction of a dye to a coloured formazan, in cell work by metabolically active cells.
In assay [2] the test system is FT237 cells. Briefly: MTT cell viability assay. The format is cell-based, human. The settings on record: FT237, 48 hours, nondeterminable up to highest dose, Supplementary Fig. S5D.
Assay [3] deals with canonical Wnt pathway activation (reporter TOP-GFP) in OV81-CP40 cells. Briefly: TOP-GFP and FOP-GFP assay. The format is cell-based, human. The settings on record: OV81-CP40, 6 hours, 20 mmol/L LiCl, […] NCB-0846 or 100 nmol/L NVP-2. An outline of the steps: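 OV81-CP40 cells stably expressing lentiviral TOP-GFP or FOP-GFP reporters were plated and treated one day later for 6 h with LiCl and/or test compounds. Cells were harvested, PBS-washed and run by flow cytometry at 10,000 cells per sample, gating the top ~10% GFP-positive cells. Results were given as TOP/FOP, mean ± SEM, n = 3, by one-way ANOVA.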

Another assay has as its system OV81-CP40 spheres. Briefly: 3D CellTiter-Glo cell viability assay of spheres. The assay is classed as cell-based, human. The settings on record: OV81-CP40 grown in 3D (spheroids), 48 hours. An outline of the steps: as §1
In assay [4] the test system is OV231-CP30 cells. The assay is described as follows: MTT cell viability assay. The assay is classed as cell-based, human.
Assay [5] has as its system FT237 cells. The assay is described as follows: CellTiter-Glo cell viability assay. The assay is classed as cell-based, human. The settings on record: nonmalignant fallopian tube secretory cell line FT237, 48 hours. An outline of the steps: (§2)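 2D culture in the cells' own medium in 96-well plates. Cells were treated with a dose curve of test compound one day after plating. CellTiter-Glo luminescence was read after 48 h. Viability was expressed as fold change to DMSO (mean ± SEM, n = 3). EC50 came from a sigmoidal variable-slope fit.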
For orientation: In ATP-based viability assays light output follows the ATP content of the culture.

The subject of a further assay is OV-UM52.1 cells. Briefly: 3D CellTiter-Glo cell viability assay. The assay is classed as cell-based, human. The note with it: OV-UM52.1, 3D, 48 hours. The essentials: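 Primary HGSC cells were grown as 3D spheres in MammoCult with supplement on ultralow-attachment plates and treated with a dose curve of test compound. CellTiter-Glo 3D luminescence was read after 48 h. Values were expressed relative to DMSO (mean ± SEM, n = 3). The curve was fitted with bottom constrained to 0 and top to 1.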

The test system of a further assay is FT194 cells. Briefly: CellTiter-Glo cell viability assay. The format is cell-based, human. The settings on record: nonmalignant fallopian tube secretory cell line FT194, 48 hours. The essentials:
as §2

Assay [6] relates to P8_rAsc patient-derived organoid. The assay is described as follows: Organoid drug-response profiling. The format is cell-based, human. The note with it: 96 hours. The essentials:
(§3)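 Patient-derived HGSC organoids were embedded in BME-2 droplets in 384-well ultralow-attachment plates and grown 7–10 days with medium changes every 2–3 days. Test compounds were added in five 10-fold dilutions, with DMSO and 10 μmol/L bortezomib as controls. After 96 h at 37°C, wells were stained 2 h with CellTox Green and Hoechst 33342 (5 μg/mL final) and imaged confocally. Survival was normalized to controls and fitted by four-parameter fit (bottom 0), mean ± SD, n = 2.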

In assay [7] the test system is P10_rPlfl patient-derived organoid. The assay is described as follows: Organoid drug-response profiling. The assay is classed as cell-based, human. The note with it: organoid P10_rPIfl, 96 hours. An outline of the steps:
as §3

The subject of assay [8] is OV81-CP40 cells. Briefly: CellTiter-Glo cell viability assay. The assay is classed as cell-based, human.
Assay [9] relates to P12_rPer patient-derived organoid. Briefly: Organoid drug-response profiling. The assay is classed as cell-based, human. The note with it: 96 hours. An outline of the steps:
as §3

Another assay concerns JHUEM7 cells. The assay is described as follows: MTT cell viability assay. The assay is classed as cell-based, human. The note with it: TNIK-null JHUEM7, 48 hours, Fig. 3K.
The test system of assay [10] is OV231-CP30 cells. The assay is described as follows: CellTiter-Glo cell viability assay. The format is cell-based, human. The settings on record: OV231-CP30, 48 hours, Fig. 2B. The essentials: as §2
A further assay has as its system OV-UM32.1 cells. Briefly: 3D CellTiter-Glo cell viability assay. The assay is classed as cell-based, human. The note with it: OV-UM32.1, 3D, 48 hours.
The test system of a further assay is HEC1B cells. The assay is described as follows: MTT cell viability assay. The format is cell-based, human. The settings on record: dose response up to 10 μmol/L, 48 hours, unable to generate an EC50.
A further assay relates to OV-UM50.2 cells. The assay is described as follows: 3D CellTiter-Glo cell viability assay. The format is cell-based, human. The settings on record: OV-UM50.2, 3D, 48 hours.
The subject of assay [11] is panel of 377 human wild-type kinases. The assay is described as follows: Kinase selectivity profiling, KinaseProfiler. The note with it: of 377 human wildtype kinases. The assay is classed as biochemical. An outline of the steps: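 Radiometric 33P transfer from [γ-33P]ATP to peptide/protein substrates was used, in 8 mmol/L MOPS pH 7.0 with 0.2 mmol/L EDTA and kinase-specific metal supplements. Lipid and atypical kinases were run by HTRF in HEPES buffer. […] Output was % activity remaining, with full inhibition set by reference inhibitors.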

A further assay has as its system primary HGSC organoids. The assay is described as follows: Organoid drug-response profiling, whole panel. The assay is classed as cell-based, human. The note with it: 96 hours. An outline of the steps:
as §3

The mark [12] stands for this setting: OV81-CP40, MTT used to generate CI, Fig. 2D.

A word on the EC50: it is the midpoint of the concentration-response curve. Take `COC[C@@H](C)NC1CCC(Nc2cc(-c3cccc(NCC4(C#N)CCOCC4)n3)c(Cl)cn2)CC1` (stereo partly shown) [NVP-2]: the EC50 with OV231-CP30 spheres is 60.3 nM; in the assay on OV81-CP40 cells [1] (OV81-CP40, 48 hours, Supplementary Fig. S5D), 12.7 nM; in the assay with FT237 cells [2], over 80 nM; in the assay with OV81-CP40 spheres it was 52.1 nM. The “TOP-GFP induction after LiCl addition” value in assay [3] was “significantly decrease”.

In the case of `OC1CCC(Oc2cccc3cnc(Nc4ccc5nc[nH]c5c4)nc23)CC1` (stereo not shown) [NCB-0970], the EC50 was 3640 nM in the assay on OV231-CP30 cells [4] (read-out: 48-hour EC50, OV231-CP30, 48 hours, Supplementary Fig. S2E) and 9920 nM in the assay on OV81-CP40 cells [1] (read-out: 48-hour EC50, OV81-CP40, 48 hours, Supplementary Fig. S2E).

Broadly, the IC50 is the concentration that gives 50% inhibition. A higher IC50 goes with weaker potency in that assay. On to `OC1CCC(Oc2cccc3cnc(Nc4ccc5nc[nH]c5c4)nc23)CC1` (stereo not shown) [NCB-0846], for which the “response of cell viability to dose curve” value in the assay on FT237 cells [5] and in the assay on FT194 cells was “minimally responsive” in each case. The EC50 in the assay with OV-UM52.1 cells was found to be 2610 nM; in the assay with OV231-CP30 cells [4] (OV231-CP30, MTT used to generate CI, Fig. 2D) it was 440 nM; with OV81-CP40 cells [8] (OV81-CP40, 48 hours, Fig. 2B), 465 nM; in the assay with OV81-CP40 cells [8] (OV81-CP40, LiCl+-treated cells (20 mmol/L LiCl), 48 hours, Fig. 3A), 2120 nM; in the assay with OV81-CP40 cells [8] (OV81-CP40, LiCl−-treated cells, 48 hours, Fig. 3A), 585 nM; in the assay with OV81-CP40 cells [8] (OV81-CP40 transfected with siCDK9 9, 48 hours, Fig. 5C), 161 nM. Besides, the EC50 in the assay on OV81-CP40 cells [8] (OV81-CP40 transfected with siCDK9 11, 48 hours, Fig. 5C) was found to be 142 nM; with OV81-CP40 cells [8] (OV81-CP40 transfected with siControl, 48 hours, Fig. 5C), 399 nM; in the assay on OV231-CP30 spheres it was 1590 nM; with OV81-CP40 cells [1] (setting [12]), 464 nM; in the assay on OV231-CP30 cells [10], 584 nM; with OV-UM32.1 cells it was 4330 nM. The EC50 in the assay on HEC1B cells is over 10000 nM; in the assay on OV81-CP40 spheres, 710 nM; in the assay on OV-UM50.2 cells, 1600 nM. The IC50 in assay [6] was over 10000 nM; in assay [7], over 10000 nM; in assay [9], 4020 nM. Moreover, the “TOP-GFP induction after LiCl addition” value in assay [3] was “significantly decrease”. Further, the “reduction in cell viability at maximal doses” value in the assay on JHUEM7 cells is on record as about 50%. In addition, in [11], the “number of kinase hits” value turned out to be 175.

As to `N.N.[Cl][Pt][Cl]` [cisplatin], the EC50 with OV-UM52.1 cells was 9630 nM; with OV81-CP40 cells [1] (setting [12]), “non determinable (ND)”; with OV-UM32.1 cells, 12900 nM; in the assay on OV-UM50.2 cells, 22200 nM.

`N.N.O=C([O-])C1(C(=O)[O-])CCC1.[Pt+2]` [Carboplatin, carboplatin] gave a survival in the assay with primary HGSC organoids (all 13 organoids tested, at 10 μmol/L) of at least 50%. This molecule displayed an IC50 with primary HGSC organoids (five of the 13 organoids) of under 100000 nM. For the same molecule, the reduction in survival result in the assay on primary HGSC organoids (only one organoid, at 100 μmol/L) is “greater than 70%”.
